Data on 2 compounds can be found in ChEMBL document CHEMBL4251661, “Capsicodendrin from Cinnamosma fragrans Exhibits Antiproliferative and Cytotoxic Activity in Human Leukemia Cells: Modulation by Glutathione” (J Nat Prod, 2018).

Series [1] is described as follows: Drug level in DMSO-d6 treated with capsicodendrin at 2 mg measured after 1 hr by 1H-NMR spectra analysis. It is filed as physicochemical.
Series [2] deals with HL-60. The experiment in a line: Cytotoxicity against human HL60 cells assessed as cell death at 0.2 to 0.5 uM after 48 hrs in presence of GSH synthesis inhibitor buthionine sulfoximine by trypan blue dye exclusion method. It is filed as functional, cell-based. In a few lines: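 HL-60 cells (RPMI-1640 + 15% FBS, 37 °C, 5% CO2) seeded at 100 000 cells/mL. For line 1, cells were first held 40 h ± BSO 50 μM. They were then exposed to CPCD 0.1–0.5 μM or DMSO for 48 h or 48 and 72 h. Cells were mixed 1:1 with trypan blue and % blue-positive cells counted on a hemocytometer. Mean ± SEM of 3–9 separate-day runs.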

The test system of series [3] is K562. The series can be described thus: Growth inhibition of human K562 cells after 72 hrs in presence of GSH synthesis inhibitor buthionine sulfoximine by Beckman coulter counting method. Conditions: K562, 72 h. It is filed as functional, cell-based. The method in brief:
(§1)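 K562 cells in DMEM + 10% FBS, preincubated 40 h with or without BSO 50 μM, then seeded at 100 000 cells/mL. Exposed to CPCD or DMSO at 37 °C, 5% CO2; growth assessed after 48 h per figure legend (72 h per methods). Cell number read on a Coulter counter; IC50 calculated from growth curves. Mean ± SEM of 3–4 separate-day runs.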

The test system of series [4] is K562. The series can be described thus: Growth inhibition of human K562 cells after 72 hrs by Beckman coulter counting method. Conditions: K562, 72 h. It is filed as functional, cell-based. In a few lines: as §1
Series [5] concerns HL-60. The experiment in a line: Induction of reactive oxygen species generation in human HL60 cells at 1 to 5 uM measured at 2 mins interval for 1 hr by DCFH-DA staining-based fluorescence assay. It is filed as functional, cell-based. The method in brief:
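HL-60 cells (1 × 10^6/mL) loaded with DCFH-DA 2 μM in HEPES buffer for 30 min at 37 °C, washed, then treated with vehicle, CPCD 1–5 μM or H2O2 25 μM. Fluorescence read every 2 min up to 1 h, in triplicate wells. Rate expressed as fluorescence units per min.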

Series [6] concerns HL-60. The experiment in a line: Induction of apoptosis in human HL60 cells assessed as change in morphology at 0.2 to 0.5 uM after 48 hrs in presence of GSH synthesis inhibitor buthionine sulfoximine by […]. It is filed as functional, cell-based. The method in brief: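 HL-60 cells seeded at 100 000 cells/mL; for line 11, first held 40 h ± BSO 50 μM. Exposed to CPCD 0.1–0.5 μM or 0.1% DMSO for 48 h or 48 and 72 h. Washed pellets stained 20 min in the dark at room temperature with Hoechst 33342 (0.013 mg/mL). Fluorescence microscopy; 100–200 cells scored for apoptotic nuclear morphology.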

Series [7] deals with HL-60. The series can be described thus: Induction of DNA damage in human HL60 cells assessed as increase in DNA strand breaks at 2 to 5 uM after 1 hr in presence of GSH synthesis inhibitor buthionine sulfoximine by SYBR green dye based comet assay. It is filed as functional, cell-based. In a few lines: (§2)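 HL-60 cells (100 000 cells/mL), ±BSO 50 μM for 40 h, moved into HEPES/glucose/salt buffer pH 7.4. Treated 1 h at 37 °C with CPCD 0.5–5 μM or 0.2% DMSO. Cells embedded in low-melt agarose, lysed, held at pH 13, then electrophoresed 30 min at 21 V/cm. SYBR Gold staining; Olive tail moment scored from ≥100 cells. Mean ± SEM of 5 runs.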

For series [8], the system named is HL-60. The series can be described thus: Growth inhibition of human HL60 cells after 72 hrs by Beckman coulter counting method. It counts as functional, cell-based. The note with it: HL-60, 72 h. The method in brief: (§3)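 HL-60 cells in complete RPMI, preincubated 40 h with or without BSO 50 μM, then seeded at 100 000 cells/mL. Treated with CPCD (0.1, 0.2, 0.5 μM) or DMSO (1%) for 72 h at 37 °C, 5% CO2. Cells counted on a Coulter counter; IC50 taken from growth curves. Mean ± SEM of 3–4 separate-day experiments.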

A short description of series [9]: Displacement of ThioGlo4 from glutathione measured after 8 hrs by fluorescence assay. Conditions: read-out: Kd(app). The method in brief:
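GSH (5 μM) incubated with CPCD 0.5–100 μM in 1× PBS for 8 h at 37 °C. ThioGlo IV (10 μM) added to diluted aliquots; unreacted GSH quantified by fluorescence, excitation 400 nm, emission 465 nm.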

The subject of series [10] is HL-60. The experiment in a line: Growth inhibition of human HL60 cells after 72 hrs in presence of GSH synthesis inhibitor buthionine sulfoximine by Beckman coulter counting method. It is filed as functional, cell-based. The note with it: HL-60, 72 h. The method in brief:
as §3

Series [11] deals with HL-60. The experiment in a line: Induction of DNA damage in human HL60 cells assessed as increase in DNA strand breaks at 0.5 to 5 uM after 1 hr by SYBR green dye based comet assay. It is filed as functional, cell-based. In a few lines: as §2
In series [12] the test system is HL-60. The experiment in a line: Growth inhibition of human HL60 cells at 0.2 to 0.5 uM after 48 hrs in presence of GSH synthesis inhibitor buthionine sulfoximine by Beckman coulter counting method. It counts as functional, cell-based.

Structures are written as SMILES. pIC50, pKd: −log10 of the molar value. Calls of active or inactive are those of the source. The rule behind the calls is not given here.

Take `CC(=O)O[C@@H]1C=C(C=O)[C@](O)(C=O)[C@@]2(C)CCCC(C)(C)[C@H]12` [CINNAMODIAL]: the Drug metabolism entry in series [1] is given as “Metabolite_Detected”.

Take `CC(=O)O[C@@H]1C=C([C@H]2O[C@@H]3OC(O)C4=C[C@@H](OC(C)=O)[C@H]5C(C)(C)CCC[C@]5(C)[C@]43O2)[C@](O)(C=O)[C@@]2(C)CCCC(C)(C)[C@H]12` (some centres not stated): the result in series [2], in series [6], in [7] and in series [11] was Active. For the same compound, the negative-log IC50 (pIC50) was 6.68 to 6.74 in series [3], 6.32 to 6.44 in series [4], 6.57 to 6.70 in [8] and 7.05 to 7.15 in series [10]. The result in [5] was inactive. Further, the negative-log Kd (pKd) in series [9] was 5.14. In addition, the “growth inhibition (GI)” value in series [12] is “Active”.

By pIC50 is commonly meant the negative decadic logarithm of the IC50, by convention in mol/L. For orientation: pKd means the negative decadic logarithm of the Kd, by convention in mol/L.
